Experimental data reported in ChEMBL document CHEMBL3352788, “Characterization of selective exosite-binding inhibitors of matrix metalloproteinase 13 that prevent articular cartilage degradation in vitro” (J Med Chem, 2014).

Key:
Assay type in all cases: ADME
[1] = molecular target: Cytochrome P450 2C19 (Homo sapiens, UniProt P33261); assay: (§1) Inhibition of CYP2C19 (unknown origin) using (S)-mephentoin substrate at 20 uM; conditions: 20 µM
Outline: (§2)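 Human liver microsomes with probe substrate and an NADPH-regenerating system in 0.1 M potassium phosphate pH 7.4 at 37 °C, run in duplicate. Inhibitor at 0–20 μM (0–2.5 μM for one compound), eight concentrations. Reactions were stopped with acetonitrile/formic acid containing isotope-labelled internal standard, and metabolite area ratios were compared with and without inhibitor. IC50 was taken by linear interpolation between bracketing concentrations.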

[2] = molecular target: T1, Cytochrome P450 1A2 (Homo sapiens, UniProt P05177); assay: (§3) Inhibition of CYP1A2 (unknown origin) using tacrin substrate at 20 uM; conditions: 20 µM; outline: as §2
T1 sequence (P05177 whole entry): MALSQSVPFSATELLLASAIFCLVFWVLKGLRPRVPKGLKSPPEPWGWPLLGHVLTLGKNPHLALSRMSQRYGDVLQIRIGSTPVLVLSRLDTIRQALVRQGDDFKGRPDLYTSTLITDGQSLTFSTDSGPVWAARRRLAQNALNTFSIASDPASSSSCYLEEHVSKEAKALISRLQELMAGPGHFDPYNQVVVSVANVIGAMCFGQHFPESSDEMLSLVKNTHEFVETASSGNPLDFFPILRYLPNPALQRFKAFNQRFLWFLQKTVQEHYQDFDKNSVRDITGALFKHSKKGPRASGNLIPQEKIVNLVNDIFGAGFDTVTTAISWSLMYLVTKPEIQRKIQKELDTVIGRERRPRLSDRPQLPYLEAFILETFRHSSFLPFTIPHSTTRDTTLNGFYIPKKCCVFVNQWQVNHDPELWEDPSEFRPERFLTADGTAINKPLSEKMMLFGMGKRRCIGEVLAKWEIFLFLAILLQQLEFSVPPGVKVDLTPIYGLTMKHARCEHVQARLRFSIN

[3] = molecular target: CYP2C19 (Homo sapiens, UniProt P33261); assay: as §1; conditions: probe (S)-mephentoin; outline: as §2
Sequence of CYP2C19 (P33261 whole entry): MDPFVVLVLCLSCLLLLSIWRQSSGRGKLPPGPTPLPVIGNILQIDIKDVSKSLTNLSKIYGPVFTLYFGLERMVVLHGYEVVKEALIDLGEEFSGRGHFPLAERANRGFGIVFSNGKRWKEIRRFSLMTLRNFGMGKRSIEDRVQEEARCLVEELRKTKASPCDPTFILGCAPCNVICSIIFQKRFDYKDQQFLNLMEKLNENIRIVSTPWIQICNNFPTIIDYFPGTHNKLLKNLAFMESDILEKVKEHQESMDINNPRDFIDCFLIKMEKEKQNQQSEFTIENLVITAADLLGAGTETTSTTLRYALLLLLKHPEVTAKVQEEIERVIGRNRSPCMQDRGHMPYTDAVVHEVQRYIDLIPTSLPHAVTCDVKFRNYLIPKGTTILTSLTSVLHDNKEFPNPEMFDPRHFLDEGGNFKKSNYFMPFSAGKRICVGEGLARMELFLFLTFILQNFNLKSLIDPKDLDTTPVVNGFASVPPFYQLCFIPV

[4] = molecular target: CYP1A2 (Homo sapiens, UniProt P05177); assay: as §3; conditions: probe tacrin; outline: as §2

Sequence of Cytochrome P450 2C19 (P33261 whole entry): as above

inhibition (INH) [1] [%]	inhibition (INH) [2] [%]	SMILES	inhibition at 20 µM [3] [%]	inhibition at 20 µM [4] [%]
> 10	> 10	Cc1cc(CNC(=O)c2cc(C(=O)NCc3ccc(F)c(C)c3)ncn2)ccc1F	–	–
–	–	COC(=O)c1ccc(CSc2nc3c(c(=O)[nH]2)CCC3)cc1	< 50	29
